Experimental data as given in ChEMBL document CHEMBL1134513, “Synthesis and activities of pyoverdin-quinolone adducts: a prospective approach to a specific Therapy against Pseudomonas aeruginosa” (2001).
≈ marks a conversion by molar mass, not a printed value.

Columns and labels:
Pseudomonas aeruginosa [1] = assay: Minimum inhibitory concentration against Pseudomonas aeruginosa ATCC 27853 measured in Muller-Hinton (MH) liquid media; assay type: functional
Pseudomonas aeruginosa [2] = assay: Minimum inhibitory concentration against Pseudomonas aeruginosa K690, measured in succinate (SC) solid media; assay type: functional
Pseudomonas aeruginosa [3] = assay: Minimum inhibitory concentration against Pseudomonas aeruginosa K690, measured in Muller-Hinton (MH) solid media; assay type: functional
Pseudomonas aeruginosa [4] = assay: Minimum inhibitory concentration against Pseudomonas aeruginosa ATCC 15692 measured in Muller-Hinton (MH) liquid media; assay type: functional
Outline: (§1)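 Broth microdilution in Müller-Hinton medium, highest final concentration generally 64 µg/mL, final inoculum 10^6 cells/mL, 18 h at 37 °C. […] Adducts expressed as µg/mL quinolone equivalents.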

Pseudomonas aeruginosa [5] = assay: Minimum inhibitory concentration against Pseudomonas aeruginosa IAI measured in succinate (SC) solid media; assay type: functional
Pseudomonas aeruginosa [6] = assay: Minimum inhibitory concentration against Pseudomonas aeruginosa ATCC 15692 measured in Muller-Hinton (MH) solid media; assay type: functional
Pseudomonas aeruginosa [7] = assay: Minimum inhibitory concentration against Pseudomonas aeruginosa ATCC 27853 measured in succinate (SC) liquid media; assay type: functional
Pseudomonas aeruginosa [8] = assay: Minimum inhibitory concentration against Pseudomonas aeruginosa ATCC 15692 measured in succinate (SC) solid media; assay type: functional
Pseudomonas aeruginosa [9] = assay: Minimum inhibitory concentration against Pseudomonas aeruginosa IAI measured in succinate (SC) liquid media; assay type: functional
Pseudomonas aeruginosa [10] = assay: Minimum inhibitory concentration against Pseudomonas aeruginosa IAI, measured in Muller-Hinton (MH) solid media; assay type: functional
Pseudomonas aeruginosa [11] = assay: Minimum inhibitory concentration against Pseudomonas aeruginosa ATCC 15692 measured in succinate (SC) liquid media; assay type: functional
Pseudomonas aeruginosa [12] = assay: Minimum inhibitory concentration against Pseudomonas aeruginosa ATCC 27853 measured in succinate (SC) solid media; assay type: functional
Pseudomonas aeruginosa [13] = assay: Minimum inhibitory concentration against Pseudomonas aeruginosa ATCC 27853 measured in Muller-Hinton (MH) solid media; assay type: functional
Pseudomonas aeruginosa [14] = assay: Minimum inhibitory concentration against Pseudomonas aeruginosa IAI, measured in Muller-Hinton (MH) liquid media; assay type: functional; outline: as §1
[15] = Minimum effective dose required for the inhibition of Escherichia coli gyrase

MIC (Pseudomonas aeruginosa [2]) [µg/mL]	MIC (Pseudomonas aeruginosa [3]) [µg/mL]	MIC (Pseudomonas aeruginosa [5]) [µg/mL]	MIC (Pseudomonas aeruginosa [6]) [µg/mL]	MIC (Pseudomonas aeruginosa [8]) [µg/mL]	MIC (Pseudomonas aeruginosa [10]) [µg/mL]	MIC (Pseudomonas aeruginosa [12]) [µg/mL]	MIC (Pseudomonas aeruginosa [13]) [µg/mL]	MED [15] [µg/mL]	Compound	MIC (Pseudomonas aeruginosa [1]) [µg/mL]	MIC (Pseudomonas aeruginosa [4]) [µg/mL]	MIC (Pseudomonas aeruginosa [7]) [µg/mL]	MIC (Pseudomonas aeruginosa [9]) [µg/mL]	MIC (Pseudomonas aeruginosa [11]) [µg/mL]	MIC (Pseudomonas aeruginosa [14]) [µg/mL]
16	16	2	2	2	4	8	16	–	CCn1cc(C(=O)O)c(=O)c2cc(F)c(N3CCN(C(=O)OCOC(=O)CCC(=O)NCCNC(=O)CCC(=O)Nc4cc5cc(O)c(O)cc5[n+]5c4NCC[C@H]5C(=O)N[C@H](CO)C(=O)N[C@@H](CCCN=C(N)N)C(=O)N[C@H](CO)C(=O)N[C@@](C)(CCCN(O)C=O)C(=O)N[C@H]4CCCCNC(=O)[C@H]([C@@H](C)O)NC(=O)[C@H]([C@@H](C)O)NC(=O)[C@H](CCCN(O)C=O)NC4=O)CC3)cc21	16	2	8	0.5	0.5	4
–	–	–	–	–	–	–	–	50	CCn1cc(C(=O)O)c(=O)c2cc(F)c(N3CCN(C(=O)CCC(=O)NCCNC(=O)CCC(=O)Nc4cc5cc(O)c(O)cc5[n+]5c4NCC[C@H]5C(=O)N[C@@H](CO)C(=O)N[C@@H](CCCN=C(N)N)C(=O)N[C@H](CO)C(=O)N[C@@](C)(CCCN(O)C=O)C(=O)N[C@H]4CCCCNC(=O)[C@@H]([C@H](C)O)NC(=O)[C@H]([C@H](C)O)NC(=O)[C@H](CCCN(O)C=O)NC4=O)CC3)cc21	–	–	–	–	–	–
4	64	8	16	8	32	8	> 64	–	C[C@@H](O)[C@@H]1NC(=O)[C@H](CCCN(O)C=O)NC(=O)[C@@H](NC(=O)[C@](C)(CCCN(O)C=O)NC(=O)[C@@H](CO)NC(=O)[C@H](CCCN=C(N)N)NC(=O)[C@@H](CO)NC(=O)[C@@H]2CCNc3c(NC(=O)CCC(=O)NCCNC(=O)CCC(=O)N4CCN(c5cc6nc7c(cc6cc5F)c(=O)c(C(=O)O)cn7C)CC4)cc4cc(O)c(O)cc4[n+]32)CCCCNC(=O)[C@H]([C@@H](C)O)NC1=O	–	–	–	–	–	–
–	–	–	–	–	–	–	–	25	C[C@H](O)[C@@H]1NC(=O)[C@H](CCCN(O)C=O)NC(=O)[C@@H](NC(=O)[C@](C)(CCCN(O)C=O)NC(=O)[C@@H](CO)NC(=O)[C@H](CCCN=C(N)N)NC(=O)[C@H](CO)NC(=O)[C@@H]2CCNc3c(NC(=O)CCC(=O)NCCNC(=O)CCC(=O)N4CCN(c5cc6nc7c(cc6cc5F)c(=O)c(C(=O)O)cn7C)CC4)cc4cc(O)c(O)cc4[n+]32)CCCCNC(=O)[C@@H]([C@H](C)O)NC1=O	–	–	–	–	–	–
–	–	–	–	–	–	–	–	50	CCn1cc(C(=O)O)c(=O)c2cc(F)c(N3CCN(C(=O)OCOC(=O)CCC(=O)NCCNC(=O)CCC(=O)Nc4cc5cc(O)c(O)cc5[n+]5c4NCC[C@H]5C(=O)N[C@@H](CO)C(=O)N[C@@H](CCCN=C(N)N)C(=O)N[C@H](CO)C(=O)N[C@@](C)(CCCN(O)C=O)C(=O)N[C@H]4CCCCNC(=O)[C@@H]([C@H](C)O)NC(=O)[C@H]([C@H](C)O)NC(=O)[C@H](CCCN(O)C=O)NC4=O)CC3)cc21	–	–	–	–	–	–
8	32	1	8	1	16	4	64	–	C[C@@H](O)[C@@H]1NC(=O)[C@H](CCCN(O)C=O)NC(=O)[C@@H](NC(=O)[C@](C)(CCCN(O)C=O)NC(=O)[C@@H](CO)NC(=O)[C@H](CCCN=C(N)N)NC(=O)[C@@H](CO)NC(=O)[C@@H]2CCNc3c(NC(=O)CCC(=O)NCCNC(=O)CCC(=O)OCOC(=O)N4CCN(c5cc6nc7c(cc6cc5F)c(=O)c(C(=O)O)cn7C)CC4)cc4cc(O)c(O)cc4[n+]32)CCCCNC(=O)[C@H]([C@@H](C)O)NC1=O [BENZONAPHTHYRIDONE BPL ADDUCT]	32	4	32	2	2	8
8	32	4	8	2	32	8	> 64	–	CCn1cc(C(=O)O)c(=O)c2cc(F)c(N3CCN(C(=O)CCC(=O)NCCNC(=O)CCC(=O)Nc4cc5cc(O)c(O)cc5[n+]5c4NCC[C@H]5C(=O)N[C@H](CO)C(=O)N[C@@H](CCCN=C(N)N)C(=O)N[C@H](CO)C(=O)N[C@@](C)(CCCN(O)C=O)C(=O)N[C@H]4CCCCNC(=O)[C@H]([C@@H](C)O)NC(=O)[C@H]([C@@H](C)O)NC(=O)[C@H](CCCN(O)C=O)NC4=O)CC3)cc21	–	–	–	–	–	–
–	–	–	–	–	–	–	–	25	C[C@H](O)[C@@H]1NC(=O)[C@H](CCCN(O)C=O)NC(=O)[C@@H](NC(=O)[C@](C)(CCCN(O)C=O)NC(=O)[C@@H](CO)NC(=O)[C@H](CCCN=C(N)N)NC(=O)[C@@H](CO)NC(=O)[C@@H]2CCNc3c(NC(=O)CCC(=O)NCCNC(=O)CCC(=O)OCOC(=O)N4CCN(c5cc6nc7c(cc6cc5F)c(=O)c(C(=O)O)cn7C)CC4)cc4cc(O)c(O)cc4[n+]32)CCCCNC(=O)[C@@H]([C@H](C)O)NC1=O	–	–	–	–	–	–

Compound	MIC (Pseudomonas aeruginosa [2]) [µg/mL]	MIC (Pseudomonas aeruginosa [3]) [µg/mL]	MIC (Pseudomonas aeruginosa [5]) [µg/mL]	MIC (Pseudomonas aeruginosa [6]) [µg/mL]	MIC (Pseudomonas aeruginosa [8]) [µg/mL]	MIC (Pseudomonas aeruginosa [10]) [µg/mL]	MIC (Pseudomonas aeruginosa [12]) [µg/mL]	MIC (Pseudomonas aeruginosa [13]) [µg/mL]	MED [15] [µg/mL]	MIC (Pseudomonas aeruginosa [1]) [µg/mL]	MIC (Pseudomonas aeruginosa [4]) [µg/mL]	MIC (Pseudomonas aeruginosa [7]) [µg/mL]	MIC (Pseudomonas aeruginosa [9]) [µg/mL]	MIC (Pseudomonas aeruginosa [11]) [µg/mL]	MIC (Pseudomonas aeruginosa [14]) [µg/mL]
CCn1cc(C(=O)O)c(=O)c2cc(F)c(N3CCNCC3)cc21 [NORFLOXACIN]	4 (≈ 12.5 µM)	8 (≈ 25.1 µM)	0.03 (≈ 0.0939 µM)	0.25 (≈ 0.783 µM)	0.06 (≈ 0.188 µM)	1 (≈ 3.13 µM)	0.25 (≈ 0.783 µM)	2 (≈ 6.26 µM)	–	4 (≈ 12.5 µM)	1 (≈ 3.13 µM)	2 (≈ 6.26 µM)	0.25 (≈ 0.783 µM)	0.25 (≈ 0.783 µM)	1 (≈ 3.13 µM)
Cn1cc(C(=O)O)c(=O)c2cc3cc(F)c(N4CCNCC4)cc3nc21	16 (≈ 44.9 µM)	32 (≈ 89.8 µM)	16 (≈ 44.9 µM)	8 (≈ 22.4 µM)	4 (≈ 11.2 µM)	16 (≈ 44.9 µM)	8 (≈ 22.4 µM)	16 (≈ 44.9 µM)	4	32 (≈ 89.8 µM)	16 (≈ 44.9 µM)	> 64	32 (≈ 89.8 µM)	64 (≈ 180 µM)	16 (≈ 44.9 µM)
